Calls of active or inactive are those of the source. The calls are words filed in the database; no cut-off is given here.
Tests used:
Allium cepa [1] = test: Inhibition of germination of Allium cepa cv. Valenciana (onion) at 0.1 mM or 1 mM after 5 days relative to untreated control; type: functional
Triticum aestivum [2] = test: Inhibition of root length of Triticum aestivum cv. Cortex (wheat) at 0.1 mM or 1 mM after 5 days relative to untreated control; type: functional
Summary of the method: (§1)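 Wheat: 10 seeds per dish on filter paper with 5 mL test solution, 5 days in the dark at 25 °C, 10 replicates per concentration. Stock test solutions were 10^-3 or 10^-4 M in 10 mM MES, with lower levels made by dilution, all at pH 6.0. Parallel controls were run. Output is % difference from control.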

Triticum aestivum [3] = test: Inhibition of hypocotyl length of Triticum aestivum cv. Cortex (wheat) at 0.1 mM or 1 mM after 5 days relative to untreated control; type: functional; summary of the method: as §1
Triticum aestivum [4] = test: Inhibition of germination of Triticum aestivum cv. Cortex (wheat) at 0.1 mM or 1 mM after 5 days relative to untreated control; type: functional; summary of the method: as §1
Solanum lycopersicum [5] = test: Inhibition of hypocotyl length of Solanum lycopersicum cv. Tres Cantos (tomato) at 0.1 mM or 1 mM after 5 days relative to untreated control; type: functional
Summary of the method: (§2)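 Lettuce and tomato seeds, 25 per dish on filter paper, received 5 mL test solution. Incubation was 5 days in the dark at 25 °C, with four replicates per concentration. Solutions were made at 10^-3 or 10^-4 M in 10 mM MES, diluted serially, and adjusted to pH 6.0. Parallel controls were run. Results are % difference from control.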

Solanum lycopersicum [6] = test: Inhibition of root length of Solanum lycopersicum cv. Tres Cantos (tomato) at 0.1 mM or 1 mM after 5 days relative to untreated control; type: functional; summary of the method: as §2
Allium cepa [7] = test: Inhibition of root length of Allium cepa cv. Valenciana (onion) at 0.1 mM or 1 mM after 5 days relative to untreated control; type: functional
Allium cepa [8] = test: Inhibition of hypocotyl length of Allium cepa cv. Valenciana (onion) at 0.1 mM or 1 mM after 5 days relative to untreated control; type: functional
Allium cepa [9] = test: Stimulation of hypocotyl length of Allium cepa cv. Valenciana (onion) at 0.1 mM or 1 mM after 5 days relative to untreated control; type: functional
Allium cepa [10] = test: Stimulation of root length of Allium cepa cv. Valenciana (onion) at 0.1 mM or 1 mM after 5 days relative to untreated control; type: functional
Triticum aestivum [11] = test: Stimulation of hypocotyl length of Triticum aestivum cv. Cortex (wheat) at 0.1 mM or 1 mM after 5 days relative to untreated control; type: functional; summary of the method: as §1
Allium cepa [12] = test: Stimulation of germination of Allium cepa cv. Valenciana (onion) at 0.1 mM or 1 mM after 5 days relative to untreated control; type: functional
Triticum aestivum [13] = test: Stimulation of root length of Triticum aestivum cv. Cortex (wheat) at 0.1 mM or 1 mM after 5 days relative to untreated control; type: functional; summary of the method: as §1
Solanum lycopersicum [14] = test: Inhibition of germination of Solanum lycopersicum cv. Tres Cantos (tomato) at 0.1 mM or 1 mM after 5 days relative to untreated control; type: functional; summary of the method: as §2
Lepidium sativum [15] = test: Inhibition of germination of Lepidium sativum at 0.1 mM or 1 mM after 5 days relative to untreated control; type: functional
Lactuca sativa [16] = test: Inhibition of hypocotyl length of Lactuca sativa cv. Roman (lettuce) at 0.1 mM or 1 mM after 5 days relative to untreated control; type: functional; summary of the method: as §2
Lactuca sativa [17] = test: Inhibition of root length of Lactuca sativa cv. Roman (lettuce) at 0.1 mM or 1 mM after 5 days relative to untreated control; type: functional; summary of the method: as §2
Lactuca sativa [18] = test: Inhibition of germination of Lactuca sativa cv. Roman (lettuce) at 0.1 mM or 1 mM after 5 days relative to untreated control; type: functional; summary of the method: as §2
Triticum aestivum [19] = test: Stimulation of germination of Triticum aestivum cv. Cortex (wheat) at 0.1 mM or 1 mM after 5 days relative to untreated control; type: functional; summary of the method: as §1
Solanum lycopersicum [20] = test: Stimulation of hypocotyl length of Solanum lycopersicum cv. Tres Cantos (tomato) at 0.1 mM or 1 mM after 5 days relative to untreated control; type: functional; summary of the method: as §2
Solanum lycopersicum [21] = test: Stimulation of root length of Solanum lycopersicum cv. Tres Cantos (tomato) at 0.1 mM or 1 mM after 5 days relative to untreated control; type: functional; summary of the method: as §2
Solanum lycopersicum [22] = test: Stimulation of germination of Solanum lycopersicum cv. Tres Cantos (tomato) at 0.1 mM or 1 mM after 5 days relative to untreated control; type: functional; summary of the method: as §2
Lepidium sativum [23] = test: Stimulation of hypocotyl length of Lepidium sativum at 0.1 mM or 1 mM after 5 days relative to untreated control; type: functional
Lepidium sativum [24] = test: Stimulation of root length of Lepidium sativum at 0.1 mM or 1 mM after 5 days relative to untreated control; type: functional
Lactuca sativa [25] = test: Stimulation of root length of Lactuca sativa cv. Roman (lettuce) at 0.1 mM or 1 mM after 5 days relative to untreated control; type: functional; summary of the method: as §2
Lactuca sativa [26] = test: Stimulation of hypocotyl length of Lactuca sativa cv. Roman (lettuce) at 0.1 mM or 1 mM after 5 days relative to untreated control; type: functional; summary of the method: as §2
Lactuca sativa [27] = test: Stimulation of germination of Lactuca sativa cv. Roman (lettuce) at 0.1 mM or 1 mM after 5 days relative to untreated control; type: functional; summary of the method: as §2
Lepidium sativum [28] = test: Inhibition of root length of Lepidium sativum at 0.1 mM or 1 mM after 4 days relative to untreated control
Lepidium sativum [29] = test: Inhibition of germination of Lepidium sativum at 0.1 mM or 1 mM after 4 days relative to untreated control; design: scale not given: the % may be the effect or the level left
Lepidium sativum [30] = test: Inhibition of hypocotyl length of Lepidium sativum at 0.1 mM or 1 mM after 4 days relative to untreated control

SMILES	inhibition (INH) (Triticum aestivum [3]) [%]	inhibition (INH) (Solanum lycopersicum [6]) [%]	inhibition (INH) (Allium cepa [7]) [%]	inhibition (INH) (Allium cepa [8]) [%]	Activity (Allium cepa [9]) [%]	Activity (Allium cepa [10]) [%]	Activity (Triticum aestivum [11]) [%]	Activity (Allium cepa [12])	Activity (Triticum aestivum [13])	inhibition (INH) (Lepidium sativum [15]) [%]	inhibition (INH) (Lactuca sativa [17]) [%]	Activity (Triticum aestivum [19])	Activity (Solanum lycopersicum [20])	Activity (Solanum lycopersicum [21]) [%]	Activity (Solanum lycopersicum [22])	Activity (Lepidium sativum [23])	Activity (Lepidium sativum [24])	Activity (Lactuca sativa [25]) [%]	Activity (Lactuca sativa [26])	Activity (Lactuca sativa [27])	other results
C=C1C(=O)O[C@H]2[C@H]1CCC(=C)[C@@H]1CCC(=C)[C@@]12O	<20	<20	20	<20	<20	20	<20	inactive	inactive	<20	20	inactive	inactive	<20	inactive	>=20%	>=20%	20	inactive	inactive	inhibition (Allium cepa [1]): inactive; inhibition (Triticum aestivum [2]): inactive; inhibition (Triticum aestivum [4]): inactive; inhibition (Solanum lycopersicum [5]): inactive; inhibition (Solanum lycopersicum [14]): inactive; inhibition (Lactuca sativa [16]): inactive; inhibition (Lactuca sativa [18]): inactive; inhibition (INH) (Lepidium sativum [28]): >=20%; Activity (Lepidium sativum [29]): <20%; inhibition (INH) (Lepidium sativum [30]): >=20%
C=C1C(=O)C[C@H]2C(=C)CC[C@H]3C(=C)C(=O)O[C@@H]3[C@@H]12 [DEHYDROZALUZANIN C]	>40	>40	>40	>40	>40	>40	>40	>40%	>40%	>40	>40	>40%	>40%	>40	>40%	>40%	>40%	>40	>40%	>40%	inhibition (INH) (Allium cepa [1]): >40%; inhibition (INH) (Triticum aestivum [2]): >40%; inhibition (INH) (Triticum aestivum [4]): >40%; inhibition (INH) (Solanum lycopersicum [5]): >40%; inhibition (INH) (Solanum lycopersicum [14]): >40%; inhibition (INH) (Lactuca sativa [16]): >40%; inhibition (INH) (Lactuca sativa [18]): >40%; inhibition (INH) (Lepidium sativum [28]): >40%; Activity (Lepidium sativum [29]): >40%; inhibition (INH) (Lepidium sativum [30]): >40%
C=C1C(=O)O[C@H]2[C@H]1CCC(=C)[C@@H]1C[C@@H](O)C(=C)[C@@]12O [5ALPHA-HYDROXYISOZALUZANIN C]	20	>40	>40	>40	>40	>40	20	inactive	>40%	>40	<20	inactive	>40%	>40	inactive	>40%	>40%	<20	20%	20%	inhibition (Allium cepa [1]): inactive; inhibition (INH) (Triticum aestivum [2]): >40%; inhibition (Triticum aestivum [4]): inactive; inhibition (INH) (Solanum lycopersicum [5]): >40%; inhibition (Solanum lycopersicum [14]): inactive; inhibition (INH) (Lactuca sativa [16]): 20%; inhibition (INH) (Lactuca sativa [18]): 20%; inhibition (INH) (Lepidium sativum [28]): >40%; Activity (Lepidium sativum [29]): >40%; inhibition (INH) (Lepidium sativum [30]): >40%

From ChEMBL document CHEMBL3045304, “Sesquiterpene lactones with potential use as natural herbicide models. 2. guaianolides” (2000)
